Test results as given in ChEMBL document CHEMBL4043276, “Design, synthesis and biological evaluation of 2-acetyl-5-O-(amino-alkyl)phenol derivatives as multifunctional agents for the treatment of Alzheimer's disease” (Bioorg Med Chem Lett, 2017).
The source made the active and inactive calls. The rule behind the calls is not given here.

Legend:
Acetylcholinesterase = Acetylcholinesterase (Electrophorus electricus, UniProt O42275); experiment: Inhibition of electric eel AChE using acetylthiocholine as substrate incubated for 15 mins by Ellman's method
[1] = molecular target: T1, Amine oxidase [flavin-containing] A (Homo sapiens, UniProt P21397); experiment: Inhibition of recombinant human MAO-A at 10 uM using kynuramine as substrate after 30 mins by fluorescence method relative to control; settings: 0.5 h
T1 sequence (P21397 whole entry): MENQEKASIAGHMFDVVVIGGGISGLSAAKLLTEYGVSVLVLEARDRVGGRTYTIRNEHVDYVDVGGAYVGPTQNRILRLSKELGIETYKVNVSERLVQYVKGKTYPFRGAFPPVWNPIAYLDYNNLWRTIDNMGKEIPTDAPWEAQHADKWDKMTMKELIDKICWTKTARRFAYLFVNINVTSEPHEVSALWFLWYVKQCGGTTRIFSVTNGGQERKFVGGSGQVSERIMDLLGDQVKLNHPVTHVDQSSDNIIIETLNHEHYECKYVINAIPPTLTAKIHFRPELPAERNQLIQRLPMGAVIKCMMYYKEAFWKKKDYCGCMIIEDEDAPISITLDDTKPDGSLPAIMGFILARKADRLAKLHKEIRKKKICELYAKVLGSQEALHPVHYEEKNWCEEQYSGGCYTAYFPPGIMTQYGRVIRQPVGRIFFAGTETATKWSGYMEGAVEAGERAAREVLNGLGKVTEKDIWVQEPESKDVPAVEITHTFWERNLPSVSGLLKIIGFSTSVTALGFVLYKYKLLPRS

[2] = molecular target: BuChE (butyrylcholinesterase) (Equus caballus, UniProt P81908); experiment: Inhibition of equine serum BuChE at 50 uM incubated for 15 mins by Ellman's method relative to control; settings: horse
[3] = molecular target: T2, Amine oxidase [flavin-containing] B (Homo sapiens, UniProt P27338)
T2 sequence (P27338 whole entry): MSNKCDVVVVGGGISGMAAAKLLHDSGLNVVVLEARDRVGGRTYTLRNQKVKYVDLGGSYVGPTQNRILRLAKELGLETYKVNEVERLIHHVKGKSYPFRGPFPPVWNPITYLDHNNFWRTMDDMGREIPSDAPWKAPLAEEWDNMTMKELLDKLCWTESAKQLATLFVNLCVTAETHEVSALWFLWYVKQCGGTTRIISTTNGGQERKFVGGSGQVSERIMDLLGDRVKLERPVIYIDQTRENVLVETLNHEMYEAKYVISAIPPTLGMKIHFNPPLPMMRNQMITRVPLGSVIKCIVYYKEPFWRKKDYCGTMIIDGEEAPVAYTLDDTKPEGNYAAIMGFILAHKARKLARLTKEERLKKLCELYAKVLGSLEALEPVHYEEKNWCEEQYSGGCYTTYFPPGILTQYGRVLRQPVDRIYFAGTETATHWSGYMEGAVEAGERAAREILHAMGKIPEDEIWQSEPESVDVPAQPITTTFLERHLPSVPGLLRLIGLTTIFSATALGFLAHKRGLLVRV

[4] = Antioxidant activity assessed as trolox equivalent of […]-induced radical scavenging activity measured every minute for 90 mins by ORAC fluorescein assay; format: functional
Method in brief: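 Measured by the ORAC-FL fluorescein method. Values are given as μM Trolox equivalent per μM of test compound.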

[5] = Effective permeability of the compound by PAMPA; format: physicochemical; settings: read-out: Peff
Cholinesterase = Cholinesterase (Equus caballus, UniProt P81908); format: ADME
[6] = Selectivity index, ratio of IC50 for equine serum BuChE to IC50 for electric eel AChE
Method in brief: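 IC50 values for E. electricus AChE and equine serum BuChE came from a modified Ellman assay, each the mean of three independent experiments run in triplicate. The selectivity index is the ratio of the two IC50 values.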

PC-12 [7] = experiment: Protection against H2O2-induced cell injury in rat PC12 cells assessed as cell viability preincubated for 2 hrs followed by H2O2 addition measured after 24 hrs by MTT assay; format: functional, cell-based
Method in brief: (§1)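 PC12 cells were injured with 100 μM H2O2. Viability was measured by MTT reduction and compared with untreated control and with the H2O2-only group.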

PC-12 [8] = experiment: Protection against H2O2-induced cell injury in rat PC12 cells assessed as cell viability at 10 uM preincubated for 2 hrs followed by H2O2 addition measured after 24 hrs by MTT assay (reference value: 46.5%); format: functional; settings: read-out: Activity; method in brief: as §1
PC-12 [9] = experiment: Protection against H2O2-induced cell injury in rat PC12 cells assessed as cell viability at 1 uM preincubated for 2 hrs followed by H2O2 addition measured after 24 hrs by MTT assay (reference value: 46.5%); format: functional; settings: read-out: Activity; method in brief: as §1
[10] = Metal chelating activity assessed as compound-Cu2+ complex formation by measuring red shift at 37.5 uM after 30 mins by UV-Visible spectrophotometric method
[11] = Metal chelating activity assessed as compound-Zn2+ complex formation at 37.5 uM after 30 mins by UV-Visible spectrophotometric method
[12] = Metal chelating activity assessed as compound-Fe2+ complex formation at 37.5 uM after 30 mins by UV-Visible spectrophotometric method
[13] = Metal chelating activity assessed as compound-Al3+ complex formation at 37.5 uM after 30 mins by UV-Visible spectrophotometric method
[14] = Metal chelating activity assessed as mole fraction of compound required to show 1:1 stoichiometry for Cu2+-compound complex at 37.5 uM after 30 mins by UV-Visible spectrophotometric method
[15] = molecular target: Acetylcholinesterase (Electrophorus electricus) (UniProt O42275); settings: 0.5 to 2 uM
[16] = molecular target: Acetylcholinesterase (Electrophorus electricus) (UniProt O42275); experiment: Inhibition of electric eel AChE at 50 uM using acetylthiocholine as substrate incubated for 15 mins by Ellman's method relative to control

Chain of Acetylcholinesterase (O42275 whole entry): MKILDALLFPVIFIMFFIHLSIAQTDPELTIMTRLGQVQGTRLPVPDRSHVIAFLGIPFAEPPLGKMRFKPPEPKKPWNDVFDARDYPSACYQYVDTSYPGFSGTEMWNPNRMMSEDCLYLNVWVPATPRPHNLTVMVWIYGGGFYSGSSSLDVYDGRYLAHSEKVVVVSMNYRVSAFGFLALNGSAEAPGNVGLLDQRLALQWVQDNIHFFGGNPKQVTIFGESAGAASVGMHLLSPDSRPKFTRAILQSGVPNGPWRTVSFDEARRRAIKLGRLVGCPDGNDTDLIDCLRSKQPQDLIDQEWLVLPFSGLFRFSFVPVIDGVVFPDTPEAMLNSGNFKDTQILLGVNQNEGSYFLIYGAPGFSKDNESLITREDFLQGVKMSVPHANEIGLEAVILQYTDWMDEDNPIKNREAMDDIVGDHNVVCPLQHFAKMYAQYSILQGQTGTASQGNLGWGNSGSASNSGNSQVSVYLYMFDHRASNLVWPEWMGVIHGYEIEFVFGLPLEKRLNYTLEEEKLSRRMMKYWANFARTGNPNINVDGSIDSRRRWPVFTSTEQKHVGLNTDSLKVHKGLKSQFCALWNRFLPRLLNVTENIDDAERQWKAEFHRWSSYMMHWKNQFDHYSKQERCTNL
Chain of Cholinesterase (P81908 whole entry): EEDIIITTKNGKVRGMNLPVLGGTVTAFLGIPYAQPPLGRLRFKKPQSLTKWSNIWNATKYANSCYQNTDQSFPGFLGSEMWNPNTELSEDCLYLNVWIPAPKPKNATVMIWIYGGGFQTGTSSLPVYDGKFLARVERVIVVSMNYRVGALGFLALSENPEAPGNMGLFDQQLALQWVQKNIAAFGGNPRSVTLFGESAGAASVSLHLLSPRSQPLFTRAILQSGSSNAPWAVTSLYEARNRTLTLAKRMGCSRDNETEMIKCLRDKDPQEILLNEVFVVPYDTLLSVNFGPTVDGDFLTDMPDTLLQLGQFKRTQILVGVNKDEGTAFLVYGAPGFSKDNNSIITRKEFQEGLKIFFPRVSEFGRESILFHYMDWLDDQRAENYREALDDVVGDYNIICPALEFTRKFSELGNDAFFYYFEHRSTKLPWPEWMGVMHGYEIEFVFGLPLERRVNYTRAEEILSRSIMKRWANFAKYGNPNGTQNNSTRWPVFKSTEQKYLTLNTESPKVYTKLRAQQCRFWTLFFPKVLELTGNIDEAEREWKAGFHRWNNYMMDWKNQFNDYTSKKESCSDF
Chain of BuChE (butyrylcholinesterase) (P81908 whole entry): as above
Chain of Acetylcholinesterase (Electrophorus electricus) (O42275 24-633 limits assumed): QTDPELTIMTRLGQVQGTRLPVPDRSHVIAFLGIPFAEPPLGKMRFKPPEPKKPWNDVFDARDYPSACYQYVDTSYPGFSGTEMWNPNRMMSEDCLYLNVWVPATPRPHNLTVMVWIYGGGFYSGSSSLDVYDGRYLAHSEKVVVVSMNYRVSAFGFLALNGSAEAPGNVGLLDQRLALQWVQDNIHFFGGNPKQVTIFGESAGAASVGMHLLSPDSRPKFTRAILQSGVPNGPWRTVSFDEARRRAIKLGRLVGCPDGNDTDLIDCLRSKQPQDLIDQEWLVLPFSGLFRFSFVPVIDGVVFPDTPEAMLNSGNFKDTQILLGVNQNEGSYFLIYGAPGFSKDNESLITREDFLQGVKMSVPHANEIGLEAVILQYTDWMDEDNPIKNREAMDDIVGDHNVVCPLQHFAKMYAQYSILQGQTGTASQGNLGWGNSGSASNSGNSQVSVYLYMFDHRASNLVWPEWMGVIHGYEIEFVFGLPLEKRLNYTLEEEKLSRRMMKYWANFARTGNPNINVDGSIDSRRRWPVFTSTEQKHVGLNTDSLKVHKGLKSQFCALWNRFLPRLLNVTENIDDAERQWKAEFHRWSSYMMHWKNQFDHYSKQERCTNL

Row | Structure (SMILES) | IC50 (Acetylcholinesterase) [µM] | inhibition at 10 µM [1] [%] | inhibition at 0.25 h, 50 µM [2] [%] | IC50 [3] [µM] | Activity [4] [equiv] | further results
1 | CC(=O)c1ccc(OCCCN2CCCCC2)cc1O | 29.2 | < 5 | < 5 | 2.8 | 1.1 | 
2 | C[C@]12CC[C@H]3[C@@H](CCC4=CC(=O)CC[C@@]43C)[C@@H]1CC[C@@H]2O [TESTOSTERONE] |  |  |  |  |  | Papp [5]: 16.3 to 17 ×10⁻⁶ cm/s
3 | CC(=O)c1ccc(OCCCN2CCN(c3ccccn3)CC2)cc1O | 15.2 | < 5 | 8.8 | 11.7 | 0.98 | 
4 | CC(=O)c1ccc(OCCCN2CCN(Cc3ccccc3)CC2)cc1O | 0.96 | < 5 |  | 6.8 | 1.5 | IC50 (Cholinesterase): 31.4 µM; Ratio IC50 [6]: 32.7; Activity (PC-12 [7]): Dose-dependent effect; viability at 10 µM (PC-12 [8]): 73.3%; viability at 1 µM (PC-12 [9]): 59.6%; Activity [10]: Active; Activity [11]: inactive; Activity [12]: inactive; Activity [13]: inactive; Activity [14]: 0.99 molar ratio; Papp [5]: 13.3 ×10⁻⁶ cm/s; inhibition [15]: Active
5 | CC(=O)c1ccc(OCCCCCCN2CCCCC2)cc1O | 2.9 | < 5 |  | 26.6 | 0.98 | IC50 (Cholinesterase): 45.7 µM; Ratio IC50 [6]: 15.8
6 | CC(=O)c1ccc(OCCCN2CCN(c3ncccn3)CC2)cc1O | 26.3 | < 5 | < 5 | 15.1 | 0.95 | 
7 | Cn1c(=O)c2[nH]cnc2n(C)c1=O.O [THEOPHYLLINE] |  |  |  |  |  | Papp [5]: 0.1 to 0.12 ×10⁻⁶ cm/s
8 | CC(=O)c1ccc(OCCCCCN2CCCC2)cc1O | 6.3 | < 5 |  | 3.5 | 1 | IC50 (Cholinesterase): 37.2 µM; Ratio IC50 [6]: 5.9
9 | CCn1cc(C(=O)O)c(=O)c2cc(F)c(N3CCNCC3)cc21 [NORFLOXACIN] |  |  |  |  |  | Papp [5]: 0.1 to 0.42 ×10⁻⁶ cm/s
10 | CC(=O)c1ccc(OCCCCN2CCN(Cc3ccccc3)CC2)cc1O | 2.2 | < 5 | 11.5 | 15.9 | 1.4 | 
11 | CC(=O)c1ccc(OCCCCCCN2CCCC2)cc1O | 3.9 | < 5 |  | 12.2 | 1 | IC50 (Cholinesterase): 46.5 µM; Ratio IC50 [6]: 11.9
12 | CC(=O)c1ccc(OCCCCCCN2CCN(Cc3ccccc3)CC2)cc1O | 16.8 | < 5 |  | 30.8 | 1.3 | IC50 (Cholinesterase): 75.4 µM; Ratio IC50 [6]: 4.5
13 | Cn1c(=O)c2c(ncn2C)n(C)c1=O [CAFFEINE] |  |  |  |  |  | Papp [5]: 1.28 to 1.3 ×10⁻⁶ cm/s
14 | CC(=O)c1ccc(OCCCCN2CCN(c3ncccn3)CC2)cc1O | 27.5 | < 5 | < 5 | 15.2 | 0.98 | 
15 | CN1C(C(=O)Nc2ccccn2)=C(O)c2ccccc2S1(=O)=O [PIROXICAM] |  |  |  |  |  | Papp [5]: 0.72 to 2.5 ×10⁻⁶ cm/s
16 | CC(=O)c1ccc(OCCCCN2CCCC2)cc1O | 16.7 | < 5 | 18.4 | 1.8 | 1 | 
17 | CC(=O)c1ccc(OCCCCN2CCCCC2)cc1O | 8.8 | < 5 | 21.4 | 2.5 | 1 | 
18 | CC(=O)c1ccc(OCCCCCN2CCN(c3ncccn3)CC2)cc1O | 51.8 | < 5 |  | 15.5 | 1 | IC50 (Cholinesterase): 137 µM; Ratio IC50 [6]: 2.6
19 | CC(=O)c1ccc(OCCCCCCN2CCN(c3ccccn3)CC2)cc1O | 25.8 | < 5 | < 5 | 20.7 | 1.1 | 
20 | CC(=O)c1ccc(OCCCCCN2CCN(c3ccccn3)CC2)cc1O | 21.9 | < 5 | < 5 | 16.7 | 0.99 | 
21 | CC(=O)c1ccc(OCCCN2CCCC2)cc1O | 41.3 | < 5 | < 5 | 0.62 | 1 | 
22 | CC(=O)c1ccc(O)cc1O |  |  | < 5 |  | 2.5 | inhibition [16]: < 5%
23 | Clc1cccc(Cl)c1N=C1NCCN1 [CLONIDINE] |  |  |  |  |  | Papp [5]: 5.1 to 5.3 ×10⁻⁶ cm/s
24 | CC(=O)c1ccc(OCCCCCN2CCN(Cc3ccccc3)CC2)cc1O | 8.5 | < 5 |  | 26.8 | 1.3 | IC50 (Cholinesterase): 46.1 µM; Ratio IC50 [6]: 5.4
25 | CCn1cc(C(=O)O)c(=O)c2cc(F)c(N3CCNCC3)nc21 [ENOXACIN] |  |  |  |  |  | Papp [5]: 0.47 to 0.9 ×10⁻⁶ cm/s
26 | CC(=O)c1ccc(OCCCCCN2CCCCC2)cc1O | 5.5 | < 5 | 27.9 | 6.1 | 1.1 | 
27 | CC(=O)c1ccc(OCCCCN2CCN(c3ccccn3)CC2)cc1O | 18.4 | < 5 | < 5 | 12 | 1.1 | 
28 | CC(=O)c1ccc(OCCCCCCN2CCN(c3ncccn3)CC2)cc1O | 57 | < 5 | < 5 | 34.6 | 0.98 | 
